How the values were obtained:
[1] = test system: Plasmodium falciparum; experiment: Inhibition of Plasmodium falciparum protein farnesyltransferase at 500 nM
[2] = test system: Plasmodium falciparum; experiment: Inhibition of Plasmodium falciparum protein farnesyltransferase at 50 nM
[3] = test system: Plasmodium falciparum; experiment: Inhibition of Plasmodium falciparum protein farnesyltransferase at 5 nM
[4] = test system: Plasmodium falciparum; experiment: Inhibition of Plasmodium falciparum protein farnesyltransferase at 0.5 nM
[5] = test system: Plasmodium falciparum; experiment: Antimalarial activity against chloroquine-sensitive Plasmodium falciparum 3D7 in human red blood cells after 48 hrs; type: functional; conditions: 3D7, 48 h, read-out: ED50 (the source's name)
Outline: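 P. falciparum strain 3D7 (chloroquine-sensitive) grown in red blood cell cultures. ED50 was taken as the compound concentration that inhibits parasite growth by 50%.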

[6] = test system: Plasmodium falciparum; experiment: Antimalarial activity against chloroquine-resistant Plasmodium falciparum K1 in human red blood cells after 48 hrs; type: functional; conditions: K1, 48 h, read-out: ED50 (the source's name)
Outline: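 Parasites grown in red blood cell cultures; ED50 is the concentration that inhibits parasite growth by 50%.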

[7] = (§1) Metabolic stability assessed as half life in mouse liver microsomes; type: ADME, Microsome; conditions: liver microsomes
Outline: (§2)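 Compound incubated with mouse liver microsomes. Half-time is for the loss of parent compound, in minutes.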

[8] = test system: Plasmodium falciparum; experiment: Antimalarial activity against Plasmodium falciparum; type: functional; conditions: read-out: ED50
Outline: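 P. falciparum parasites (chloroquine-sensitive strain 3D7 and chloroquine-resistant strain K1) were grown in red blood cell cultures with compound. ED50 is the concentration giving 50% inhibition of parasite growth, in nM.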

[9] = species: Rattus norvegicus; experiment: Inhibition of rat protein farnesyltransferase at 5000 nM
[10] = species: Rattus norvegicus; experiment: Inhibition of rat protein farnesyltransferase at 500 nM
[11] = species: Rattus norvegicus; experiment: Inhibition of rat protein farnesyltransferase at 50 nM
[12] = species: Rattus norvegicus; experiment: Inhibition of rat protein farnesyltransferase at 5 nM
[13] = species: Rattus norvegicus; experiment: Inhibition of rat protein farnesyltransferase at 0.5 nM
[14] = species: Rattus norvegicus; experiment: Inhibition of rat protein geranylgeranyltransferase 1 at 1 uM
Outline: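 Run like the rat PFT assay, but with rat PGGT-I (5 ng), H-Ras-CVLL peptide as substrate, and [3H]geranylgeranyl pyrophosphate as donor. Read-out is percent inhibition at a single inhibitor concentration.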

[15] = test system: Liver; experiment: as §1; type: ADME, Microsome; conditions: microsomes; outline: as §2

COC(=O)N1CCC(CN(C2Cc3cc(C#N)cnc3N(Cc3cncn3C)C2=O)S(=O)(=O)c2ccccn2)CC1 (configuration not stated) showed an inhibition [1] of 97%, an inhibition [2] of 88% and an inhibition [3] of 16%. For the same molecule, the inhibition [4] was 0%, the EC50 [5] was 320 nM and the EC50 [6] was 310 nM.

In the case of COC(=O)N1CCC(CN(C2Cc3cc(C#N)ccc3N(Cc3cncn3C)C2)S(=O)(=O)c2ccccn2)CC1 (configuration not stated), the half-life [7] is reported as 5.4 min and the EC50 [8] is reported as 320 nM.

Molecule Cn1cnc(S(=O)(=O)N(Cc2ccc(S(C)(=O)=O)cc2)C2Cc3cc(C#N)cnc3N(Cc3cncn3C)C2=O)c1 (configuration not stated) has an inhibition [1] of 99%, an inhibition [2] of 98% and an inhibition [3] of 80%. For the same molecule, the inhibition [4] was 27%, the EC50 [5] was 420 nM and the EC50 [6] was 300 nM. It also gave a half-life [7] of 52 min, an inhibition [9] of 47% and an inhibition [10] of 9%. It also gave an inhibition [11] of 0%, an inhibition [12] of 0% and an inhibition [13] of 0%. It also gave an inhibition [14] of 0%.

COC(=O)N1CCC(CN(C2Cc3cc(C#N)ccc3N(Cc3cncn3C)C2)S(=O)(=O)c2cn(C)cn2)CC1 (configuration not stated) showed a half-life [7] of 3.8 min.

Cn1cnc(S(=O)(=O)N(Cc2ccc(S(C)(=O)=O)cc2)C2Cc3cc(C#N)ccc3N(Cc3cncn3C)C2)c1 (configuration not stated) gave a t1/2 [15] of 15.6 min.

In the case of Cn1cncc1CN1C(=O)C(N(Cc2ccc(S(C)(=O)=O)cc2)S(=O)(=O)c2ccccn2)Cc2cc(C#N)cnc21 (configuration not stated), the inhibition [1] is reported as 91%, the inhibition [2] is reported as 48% and the inhibition [3] is reported as 3%. The inhibition [4] was 0%, the EC50 [5] was 3100 nM and the EC50 [6] was over 5000 nM. For the same molecule, the half-life [7] was 15 min.

Cn1cnc(S(=O)(=O)NC2Cc3cc(C#N)cnc3N(Cc3cncn3C)C2=O)c1 (configuration not stated) showed an inhibition [1] of 94%, an inhibition [2] of 66% and an inhibition [3] of 32%. For the same molecule, the inhibition [4] was 15%, the EC50 [5] was over 5000 nM and the EC50 [6] was over 5000 nM. The inhibition [9] was 39%, the inhibition [10] was 0% and the inhibition [11] was 1%. For the same molecule, the inhibition [12] was 0%, the inhibition [13] was 0% and the inhibition [14] was 0%.

For Cn1cnc(S(=O)(=O)NC2Cc3cc(Br)cnc3N(Cc3cncn3C)C2=O)c1 (configuration not stated), the inhibition [1] was 74%, the inhibition [2] was 28% and the inhibition [3] was 0%. For the same molecule, the inhibition [4] was 0%, the EC50 [5] was over 5000 nM and the EC50 [6] was over 5000 nM. The inhibition [9] was 51%, the inhibition [10] was 8% and the inhibition [11] was 8%. It also gave an inhibition [12] of 5%, an inhibition [13] of 0% and an inhibition [14] of 16%.

Work on COC(=O)N1CCC(CN(C2Cc3cc(C#N)cnc3N(Cc3cncn3C)C2=O)S(=O)(=O)c2cn(C)cn2)CC1 (configuration not stated) yielded an inhibition [1] of 98%, an inhibition [2] of 95% and an inhibition [3] of 71%. The inhibition [4] was 33%, the EC50 [5] was 350 nM and the EC50 [6] was 175 nM. It also gave a half-life [7] of over 120 min, an inhibition [9] of 85% and an inhibition [10] of 71%. For the same molecule, the inhibition [11] was 28%, the inhibition [12] was 7% and the inhibition [13] was 0%. For the same molecule, the inhibition [14] was 5%.

Reference: ChEMBL document CHEMBL1142286, “2-Oxo-tetrahydro-1,8-naphthyridines as selective inhibitors of malarial protein farnesyltransferase and as anti-malarials” (Bioorg Med Chem Lett, 2008)
